# TRPC6 inhibitor: inhibitors of mouse TRPC6 channel; AID 2553; Q61143; 1.1% of 310,000 active; HEK293-TRPC6, membrane potential dye, ACh-evoked depolarization; hits give low values; B-score at 10 µM;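 active means B-score under library mean minus 3 SD, initial fluorescence not abnormally high, positive integrated signal ratio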;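 further: B-score derived from integrated fluorescence ratio over the kinetic read; more negative B-score means stronger inhibition of depolarization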
# TRPC6 activator: activates the mouse TRPC6 cation channel | HEK293-TRPC6 membrane potential dye fluorescence; hits give high values | AID 2550 | B-score at 10 µM | Q61143 | 0.13% of 310,000 active;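 active means B-score of the integrated fluorescence ratio above library mean plus 3 SD, and starting fluorescence ratio within library mean plus 5 SD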;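 further: higher score means more depolarization so channel activation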
# TRPC4 potent: allosterically enhances the mouse TRPC4 cation channel | 0.42% of 310,000 active | AID 2227 | Q9QUQ5 | B-score at 10 µM | HEK293 TRPC4beta/mu-opioid, DAMGO EC20, Fluo-4 Ca2+ flux; hits give high values;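 active means B-score of calcium response area above 5 SD of library B-scores, with initial fluorescence ratio within 5 SD of library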;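 further: B-score of integrated fluorescence ratio over time as area under calcium response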
# Target sequence (Q9QUQ5 whole entry, looked up): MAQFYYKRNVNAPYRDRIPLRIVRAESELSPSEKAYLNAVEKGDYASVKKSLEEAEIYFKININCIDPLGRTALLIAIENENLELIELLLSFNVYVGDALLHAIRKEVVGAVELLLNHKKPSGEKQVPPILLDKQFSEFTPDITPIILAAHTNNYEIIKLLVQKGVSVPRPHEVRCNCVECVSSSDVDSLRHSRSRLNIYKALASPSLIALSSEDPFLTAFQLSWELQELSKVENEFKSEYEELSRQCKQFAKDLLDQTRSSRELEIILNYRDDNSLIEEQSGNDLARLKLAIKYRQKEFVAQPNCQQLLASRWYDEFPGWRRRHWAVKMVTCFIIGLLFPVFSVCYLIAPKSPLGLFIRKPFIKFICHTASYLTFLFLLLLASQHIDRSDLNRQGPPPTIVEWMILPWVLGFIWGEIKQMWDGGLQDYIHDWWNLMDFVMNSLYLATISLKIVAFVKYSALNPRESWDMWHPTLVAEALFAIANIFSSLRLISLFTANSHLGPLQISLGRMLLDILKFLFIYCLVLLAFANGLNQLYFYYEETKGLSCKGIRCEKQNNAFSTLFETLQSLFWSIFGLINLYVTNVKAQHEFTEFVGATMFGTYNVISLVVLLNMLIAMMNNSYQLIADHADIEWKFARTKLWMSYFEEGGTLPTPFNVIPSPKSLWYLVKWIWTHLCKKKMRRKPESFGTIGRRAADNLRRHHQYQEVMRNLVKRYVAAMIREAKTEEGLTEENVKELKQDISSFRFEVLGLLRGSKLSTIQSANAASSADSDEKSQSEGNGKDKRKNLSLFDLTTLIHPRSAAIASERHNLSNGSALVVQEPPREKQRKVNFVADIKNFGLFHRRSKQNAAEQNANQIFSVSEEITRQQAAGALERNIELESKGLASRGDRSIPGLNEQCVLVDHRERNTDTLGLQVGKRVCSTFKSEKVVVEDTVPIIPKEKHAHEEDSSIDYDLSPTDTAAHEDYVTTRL
# TRPC4 act: activators of mouse TRPC4 channel; HEK293 TRPC4beta/mu-opioid, Fluo4 calcium fluorescence; hits give high values; 0.49% of 310,000 active; B-score at 10 µM; Q9QUQ5;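 active means B-score above 5 SD of library B-scores, and initial fluorescence ratio not above library mean plus 5 SD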;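 further: positive B-score marks a calcium rise read as TRPC4 activation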
#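 System – HEK293 cells stably co-expressing mouse TRPC4beta and mu-opioid receptor · Signal – Fluo4 calcium-sensitive dye fluorescence, kinetic, 1 Hz baseline · Benchmarks – buffer (low) and maximal DAMGO (high) · Read-out – B score of integrated fluorescence ratio per well · Incubation – dye loading 45 min room temperature, 110 s kinetic read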
# TRPC4 block: TRPC4 (mouse) channel inhibition | Q9QUQ5 | B-score at 10 µM | HEK293 TRPC4beta/mu-opioid, DAMGO-evoked Fluo4 calcium flux; hits give low values | 0.39% of 300,000 active;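 active means B-score over 3 SD under the library average, no early fluorescence shift, positive overall ratio signal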
#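 test system = HEK293 cells with stable TRPC4beta plus mu-opioid receptor expression | detection = Fluo4 Ca2+ flux fluorescence | read-out = integrated fluorescence ratio relative to baseline, converted to per-well B score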
# Starred values were filed as active, the others as inactive; i = inactive. Hits are enriched below; roughly 2.3% of the tested compounds scored in any of these assays.
SMILES,TRPC6 inhibitor,TRPC6 activator,TRPC4 potent,TRPC4 act,TRPC4 block
CS(=O)(=O)N(CC(=O)NCc1ccc(Cl)cc1)C1CCCCC1,i,i,i,i,i
CCN(CC)S(=O)(=O)c1cc(NC(=O)Cn2ncc(Cl)c(Cl)c2=O)ccc1C,i,i,i,i,i
CN(C)CCOC(=O)C12CC3CC(CC(C3)C1)C2,i,i,i,i,i
O=C(CSc1nc2ccccc2c(=O)[nH]1)Nc1ccccc1C(F)(F)F,i,i,i,i,i
O=C(CN1CCCCCC1)N1c2ccccc2Sc2ccccc21,i,i,i,i,-7*
N#CCCN(C(=O)COC(=O)CCN=C1NS(=O)(=O)c2ccccc21)c1ccc(F)cc1,i,i,i,i,i
COc1ccc(C(=O)COC(=O)c2nn(C)cc2Cl)cc1,i,i,i,i,i
CN(C)C/C=C(/c1ccc(Br)cc1)c1cccnc1,i,i,i,i,i
Cc1ccc(-c2cnc(NCc3cc4c(cc3[N+](=O)[O-])OCO4)n2C)cc1C,i,i,i,i,i
CNS(=O)(=O)c1ccc(NC(=O)Nc2cccc(F)c2)cc1,i,i,i,44*,i
Cc1ccccc1C(=O)NC(=S)NC1CCSC1=O (stereo not given),i,i,i,i,i
COc1ccc(OCC(O)CN2CC(C)OC(C)C2)cc1 (stereo not given),i,i,i,i,i
Cc1c(Cc2ccccc2)c(=O)oc2cc(O)cc(O)c12,i,i,i,i,i
O=C(c1ccc2c(c1)OCO2)C1CCCN(Cc2cc(F)ccc2-n2cccn2)C1 (stereo not given),i,i,i,i,-5*
CCc1cc2c(CN3CCN(CCO)CC3)cc(=O)oc2cc1O,i,i,i,i,i
CCN1/C(=C/C=C/c2sc3ccccc3[n+]2CC)Sc2ccccc21,i,i,i,49*,i
CC1(C#CC[N+]2(C)CCCCC2)CCC2C(O1)c1ccccc1OC2(C)C (stereo not given),i,i,21*,i,i
Cc1cc(N2CCOCC2)nc2ccccc12,i,i,i,i,i
COc1ccc(Cn2nnnc2C(c2cc3cccc(C)c3[nH]c2=O)N2CCN(C)CC2)cc1 (stereo not given),i,i,i,98*,i
Cc1ccc(S(=O)(=O)N(Cc2ccccc2)Cc2ccco2)cc1,i,i,14*,i,i
CCOc1ccc(OCCCCn2cnc3ccccc3c2=O)cc1,i,i,i,i,i
O=C(c1ccc([N+](=O)[O-])s1)N1CCN(c2cccc(Cl)c2)CC1,i,i,i,i,-6*
Cc1cccc(C)c1-n1cccc1/C=C1\SC(=S)N(c2cccc(C(=O)O)c2)C1=O,i,i,i,i,-7*
CC(C)c1nnc(NC(=O)CCC(=O)N2CCN(Cc3ccccc3)CC2)s1,i,i,12*,i,i
N=c1c2c(ncn1Cc1ccco1)Oc1cc(O)ccc1C2c1ccccc1 (stereo not given),i,i,i,57*,i
SMILES,TRPC6 inhibitor,TRPC6 activator,TRPC4 potent,TRPC4 act,TRPC4 block
CO/N=C/c1ccc(N2CCN(C(=O)c3ccc(Cl)cc3Cl)CC2)c([N+](=O)[O-])c1,i,i,12*,i,i
O=C(c1cccnc1)N1CCCC(Nc2ccc(F)cc2)C1 (stereo not given),i,i,i,i,i
Oc1c(CN2CCc3ccccc3C2)cc(Cl)c2cccnc12,i,i,i,69*,i
Cc1cccc2cc(C(c3nnnn3Cc3ccccc3)N3CCN(C)CC3)c(=O)[nH]c12 (stereo not given),i,i,i,47*,i
O=C(SCC(O)C(O)CS)c1cccs1 (stereo not given),i,i,i,i,i
Cc1ccc(C)c(CSc2nnc(CCN)o2)c1,i,i,i,81*,i
O=C(O)c1nccnc1C(=O)Nc1ccc(S(=O)(=O)N2CCOCC2)cc1,i,i,i,i,i
CCOC(=O)C1=NN(C(=O)COc2ccccc2)C(O)(c2ccc(Br)cc2)C1 (stereo not given),i,i,i,47*,i
CC(C)(C)N=C1NN=C(c2cc3ccccc3o2)CS1,i,i,11*,i,i
O=C(CNc1ccc(Br)cc1)c1ccc(O)cc1,i,i,i,i,-8*
c1ccc(CN2C3=NCCCN3c3ccccc32)cc1,i,i,i,i,i
Cc1cccc(N(C(=O)c2snc(C(N)=O)c2N)C(C(=O)NCC2CCCO2)c2ccc3ncccc3c2)c1 (stereo not given),i,i,i,i,-6*
O=C(NNC(=S)NC(=O)C12CC3CC(CC(C3)C1)C2)c1ccncc1,i,i,i,169*,i
CSc1nc2n(n1)C(c1ccccn1)C1=C(CC(C)(C)CC1=O)N2 (stereo not given),i,i,i,i,i
CN1CCN(CC(O)Cn2c3ccccc3c3ccccc32)CC1 (stereo not given),i,i,i,i,i
CCN1CCN(c2ccc(S(=O)(=O)N3CCCCC3)cc2NC(=O)COc2ccccc2)CC1,i,i,i,125*,i
C=CCNCCCCOc1c(Cl)cc(C)cc1Br,i,i,i,57*,i
COc1ccc(S(=O)(=O)N[C@@H](CSCc2ccccc2)C(=O)O)cc1,i,i,i,i,i
O=C(c1ccco1)N1CCN(C(=O)c2ccccc2OC(=O)C23CC4CC(CC(C4)C2)C3)CC1,i,i,i,i,i
CC(C)NC[C@@H](O)COc1cccc2ccccc12,i,i,i,i,i
O=C(NCCCN1CCN(CCCNC(=O)c2ccc3c(c2)OCO3)CC1)c1ccc2c(c1)OCO2,i,i,i,138*,i
COc1ccc2[nH]c3c(=O)n(CCCC(=O)NC4CCCCC4C)c(=S)[nH]c3c2c1 (stereo not given),i,i,i,i,i
